Experimental findings from ChEMBL document CHEMBL1140198, “Studies on novel 4beta-[(4-substituted)-1,2,3-triazol-1-yl] podophyllotoxins as potential anticancer agents” (Eur J Med Chem, 2008) are described below.

A word on the IC50: it is the concentration that inhibits the measured activity by half. A low value points to greater potency.

Assay type in all cases: functional, cell-based
The subject of one test is A549. The test can be described thus: Cytotoxicity against human A549 cells by sulforhodamine B assay. The essentials:
(§1)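 Log-phase cells seeded at 10⁴ cells/well and allowed to attach for 24 h at 37 °C, 5% CO₂. Then exposed to test samples over a 1:10 serial dilution series for 48 h under the same conditions, four replicate wells per condition. Fixed with 50% chilled TCA for 1 h at 4 °C, stained with sulforhodamine B, and the bound dye dissolved in Tris buffer.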
A general note: The SRB assay estimates cell density from bound dye.

For the next test, the system named is DU-145. The test can be described thus: Cytotoxicity against human DU145 cells by sulforhodamine B assay. The essentials:
as §1

Another test deals with PC-3. The test can be described thus: Cytotoxicity against human PC-3 cells by sulforhodamine B assay. The essentials:
as §1

The test system of another test is HEp-2. The test can be described thus: Cytotoxicity against human HEP2 cells by sulforhodamine B assay. The method in brief: as §1
A further test deals with HCT-15. The test can be described thus: Cytotoxicity against human HCT-15 cells by sulforhodamine B assay. The essentials:
as §1

A short description of test [1]: Cytotoxicity against human 502713 cells by sulforhodamine B assay. The method in brief: as §1
The next test deals with SF-295. The test can be described thus: Cytotoxicity against human SF295 cells by sulforhodamine B assay. The essentials:
as §1

For `COc1cc([C@@H]2c3cc4c(cc3[C@@H](n3cc(CNc5cccc(Cl)c5)nn3)[C@H]3COC(=O)[C@H]23)OCO4)cc(OC)c1OC`, the IC50 was 4.99 µM in the test on A549; 930 nM in the test on DU-145; 1180 nM in the test on PC-3; 1370 nM in the test on HEp-2; 340 nM in the test with HCT-15; 710 nM in test [1]. Moreover, half-maximal inhibition in the test on SF-295 (IC50) was put at 840 nM.
As to `COc1cc([C@@H]2c3cc4c(cc3[C@@H](n3cc(CNc5ccccc5C)nn3)[C@H]3COC(=O)[C@H]23)OCO4)cc(OC)c1O`, the IC50 in the test with A549 was found to be 5.17 µM; in the test on DU-145 it was 1190 nM; in the test on PC-3, 1530 nM; in the test on HEp-2 it was 1500 nM; in the test with HCT-15 it was 140 nM; in test [1], 620 nM. Further, in the test on SF-295, the IC50 turned out to be 960 nM.
In the case of `COc1cc([C@@H]2c3cc4c(cc3[C@@H](n3cc(CNc5ccccc5)nn3)[C@H]3COC(=O)[C@H]23)OCO4)cc(OC)c1O`, the IC50 amounted to 7.46 µM in the test on A549; 1090 nM with DU-145; 1030 nM in the test on PC-3; 2960 nM in the test on HEp-2; 400 nM with HCT-15; 680 nM in test [1]. The same molecule displayed an IC50 in the test with SF-295 of 700 nM.
As to `COc1cc([C@@H]2c3cc4c(cc3[C@@H](n3cc(CNc5cccc([N+](=O)[O-])c5)nn3)[C@H]3COC(=O)[C@H]23)OCO4)cc(OC)c1OC`, the IC50 turned out to be 5.78 µM in the test with A549; 650 nM in the test with DU-145; 740 nM in the test on PC-3; 3650 nM in the test on HEp-2; 40 nM with HCT-15; 560 nM in test [1]. This molecule also showed an IC50 with SF-295 of 680 nM.
`COc1cc([C@@H]2c3cc4c(cc3[C@@H](n3cc(CNc5ccccc5)nn3)[C@H]3COC(=O)[C@H]23)OCO4)cc(OC)c1OC`: the IC50 in the test with A549 stood at 6.1 µM; in the test with DU-145 it was 1120 nM; with PC-3, 880 nM; with HEp-2, 4640 nM; with HCT-15 it was 140 nM; in test [1], 610 nM. The molecule also showed an IC50 in the test with SF-295 of 780 nM.
For `COc1cc([C@@H]2c3cc4c(cc3[C@@H](n3cc(CNc5ccccc5C)nn3)[C@H]3COC(=O)[C@H]23)OCO4)cc(OC)c1OC`, the IC50 in the test on A549 amounted to 7.88 µM; in the test on DU-145, 1060 nM; with PC-3 it was 1090 nM; with HEp-2 it was 9140 nM; in the test on HCT-15 it was 360 nM; in test [1], 780 nM. Also, in the test with SF-295, the midpoint of inhibition, the IC50, lay at 1940 nM.
As for `COc1cc([C@@H]2c3cc4c(cc3[C@@H](n3cc(CNc5cccc([N+](=O)[O-])c5)nn3)[C@H]3COC(=O)[C@H]23)OCO4)cc(OC)c1O`, the IC50 in the test on A549 is 7.43 µM; with DU-145 it was 4370 nM; in the test with PC-3 it was 6630 nM; with HEp-2 it was 4100 nM; with HCT-15, 1550 nM; in test [1], 1190 nM. Moreover, the IC50 in the test on SF-295 was 4200 nM.
In the case of `COc1cc([C@@H]2c3cc4c(cc3[C@@H](n3cc(CNc5cccc(Cl)c5)nn3)[C@H]3COC(=O)[C@H]23)OCO4)cc(OC)c1O`, the IC50 in the test with A549 amounted to 8.63 µM; in the test on DU-145 it was 4160 nM; with PC-3, 1370 nM; in the test with HEp-2, 1220 nM; in the test with HCT-15 it was 4220 nM; in test [1], 980 nM. Also, in the test on SF-295, inhibition was half-maximal at 3110 nM (IC50).
Consider `COc1cc([C@@H]2c3cc4c(cc3[C@@H](n3cc(CNc5ccccc5Cl)nn3)[C@H]3COC(=O)[C@H]23)OCO4)cc(OC)c1OC`, for which the IC50 with A549 is 9.24 µM; with DU-145, 3570 nM; in the test with PC-3 it was 3450 nM; in the test with HEp-2, 1260 nM; with HCT-15, 1430 nM; in test [1], 1880 nM. The IC50 in the test on SF-295 came out at 1000 nM.
With `COc1cc([C@@H]2c3cc4c(cc3[C@@H](O[C@@H]3O[C@@H]5CO[C@@H](C)O[C@H]5[C@H](O)[C@H]3O)[C@H]3COC(=O)[C@H]23)OCO4)cc(OC)c1O` [ETOPOSIDE], the IC50 in the test on A549 came to 5.62 µM; in the test with DU-145, 3850 nM; with PC-3, 17400 nM; with HEp-2, 2150 nM; in the test on HCT-15 it was 1480 nM; in test [1] it was 2420 nM. Further, the IC50 in the test on SF-295 came out at 13300 nM.
As to `COc1cc([C@@H]2c3cc4c(cc3[C@H](O)[C@H]3COC(=O)[C@H]23)OCO4)cc(OC)c1OC` [PODOFILOX], the IC50 stood at 7.63 µM in the test with A549; 2970 nM in the test with DU-145; 18900 nM in the test on PC-3; 1420 nM with HEp-2; 1000 nM in the test with HCT-15; 3880 nM in test [1]. This molecule also came in with an IC50 in the test on SF-295 of 5690 nM.
